# High-throughput results as filed in PubChem BioAssay.
# KCNQ1 block – inhibitors of human KCNQ1 channel, primary screen, cell-based, thallium flux, high-throughput; Potassium voltage-gated channel subfamily KQT member 1 (Homo sapiens), P51787; CHO-K1 KCNQ1, FluxOR thallium flux fluorescence; hits give high values; B-score at 10 µM; 1.3% of 310,000 active; AID 2642, 2010;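 active means compounds whose thallium flux B-score, printed positive for inhibition, exceeds three library SD while starting fluorescence stays within three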;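 further: channel opened by potassium depolarization with thallium stimulus after 20 min compound exposure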
# hERG rescue – hERG rescue from dofetilide block, primary screen, cell-based, CHO-hERG, FluxOR thallium flux, dofetilide IC70; dofetilide IC70 present; AID 1511, 2009; Voltage-gated inwardly rectifying potassium channel KCNH2 (Homo sapiens), Q12809; 0.51% of 310,000 active; activation (rescue from dofetilide block), less the hit threshold, % at 10 µM;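 active means activation above the mean of controls blocked by dofetilide plus 5 SD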;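 further: thallium influx through hERG after potassium depolarization seen as dye fluorescence rise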
# KCNK3 block – human KCNK3 channel inhibitors, primary screen, CHO cells, FluxOR thallium flux, B-score | B-score at 10 µM | Potassium channel subfamily K member 3 (Homo sapiens), O14649 | 0.84% of 340,000 active | FluxOR fluorescence; hits give low values | AID 602410, 2012;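 active means B-score under library mean minus 4 SD, starting fluorescence ratio at most library mean plus 5 SD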;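 further: more negative B-score means stronger inhibition of thallium flux through KCNK3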
# Kir21 inh – inhibitors of mouse Kir2.1 inward-rectifier potassium channel. Inward rectifier potassium channel 2 (Mus musculus), P35561. HEK293-Kir2.1, FluxOR thallium flux fluorescence; hits give low values. B-score at 10 µM. 0.85% of 310,000 active. AID 1672, 2009;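 active means fluorescence ratio B-score at or below minus 3 SD of library scores, with starting-brightness B-score within 2 SD, cut at about -4.2 in these data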;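 further: channel flux triggered by added potassium and thallium sulfate stimulus; B-score of peak minus minimum fluorescence over baseline after thallium stimulus; more negative B-score means stronger Kir2.1 block with less thallium influx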
# KCNQ1 act – potentiators or activators of KCNQ1 channel, primary screen, cell-based, thallium flux, high-throughput. 0.35% of 310,000 active. B-score at 10 µM. Potassium voltage-gated channel subfamily KQT member 1 (Homo sapiens), P51787. CHO-K1 KCNQ1, thallium flux FluxOR fluorescence; hits give high values;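 active means fluorescence ratio B-score, a plate-corrected score, at least three library SD, with initial intensity B-score within 5 SD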
#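 System: CHO-K1 cells stably expressing KCNQ1 / Medium: assay buffer for compound exposure, DMSO matched across wells / Reagent: thallium- and potassium-containing depolarizing buffer / Compound: one concentration, matched DMSO / Incubation: 20 min compound pretreatment at room temperature / Measured by: kinetic FluxOR fluorescence, 10 s baseline plus 110 s post-stimulus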
# KCNK9 inh – KCNK9 potassium channel inhibitors, primary screen, HEK293 cells, thallium flux; Potassium channel subfamily K member 9 (Homo sapiens), Q9NPC2; FluxOR thallium flux fluorescence; hits give low values; B-score at 10 µM; 1.2% of 310,000 active; AID 488922, 2010;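 active means ratio B-score over 3 SD below the library mean, with starting fluorescence within 5 SD of its mean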;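 further: negative B-score means less thallium flux so channel inhibition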
# Target sequence (Q9NPC2 whole entry, looked up): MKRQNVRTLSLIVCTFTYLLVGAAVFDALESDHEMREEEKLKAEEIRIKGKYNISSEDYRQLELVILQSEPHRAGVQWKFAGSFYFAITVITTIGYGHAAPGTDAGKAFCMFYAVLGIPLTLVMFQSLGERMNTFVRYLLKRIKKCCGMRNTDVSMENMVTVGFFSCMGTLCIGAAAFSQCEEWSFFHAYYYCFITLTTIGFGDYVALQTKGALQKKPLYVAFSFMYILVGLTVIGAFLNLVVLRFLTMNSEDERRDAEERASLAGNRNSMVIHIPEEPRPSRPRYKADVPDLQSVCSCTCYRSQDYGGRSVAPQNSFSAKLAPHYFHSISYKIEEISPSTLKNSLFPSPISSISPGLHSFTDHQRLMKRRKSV
# KCNK9 inh conf – KCNK9 potassium channel inhibitors, confirmation, HEK293 cells, thallium flux, duplicate; shares compounds with KCNK9 inh; FluxOR thallium flux fluorescence; inhibition, % at 10 µM; 43% of 4,900 active; AID 492992, 2010;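 active means thallium signal inhibited by more than 5 SD of the compound-free buffer control wells, on both duplicate plates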;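 further: 0% = assay buffer control wells without compound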
# Kir21 sel – mouse Kir2.1 channel inhibition, confirmation, selectivity assay for KCNK9 modulator project, cell-based, HEK293, thallium flux. shares compounds with KCNK9 inh. Kir2.1 cells, FluxOR thallium flux fluorescence. inhibition, % at 10 µM. 4% of 4,900 active. AID 492993, 2010;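 active means thallium signal drop more than 5 SD beyond the mean of the no-compound control wells, seen in both duplicate plates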;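 further: signal is fluorescence rise after thallium addition divided by baseline fluorescence; plate controls were assay buffer only for no effect and full block by chlorpromazine control for full effect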
# HEK293 Tl ctr – thallium flux in non-induced HEK293 cells, confirmation, counter-screen for KCNK9 inhibitor project, cell-based, second counter screen, non-induced KCNK9-HEK293; FluxOR thallium flux; inhibition, % at 10 µM; shares compounds with KCNK9 inh; 40% of 4,900 active;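 active means thallium signal drop beyond 5 SD of the untreated control mean, on both duplicate plates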;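 further: plate controls were buffer only IC0 wells for no effect and SID17386958 at its maximal inhibitory level for full effect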
# KCNK3 inh conf – retest of human KCNK3 channel inhibitors, confirmation, CHO cells, FluxOR thallium flux, triplicate | 99% of 2,400 active | ratio percent of control, % at 10 µM | shares compounds with KCNK3 block | AID 651638, 2012 | FluxOR fluorescence; 0% buffer, 100% carvedilol maximal block;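 active means ratio percent of control, averaged over triplicates, above buffer control mean plus 5 SD, cut at about 64% in these data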;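 further: ratio is the fluorescence rise from min to max over baseline after thallium stimulus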
# KCNK3 noninduced – thallium flux inhibition in non-induced cells, primary screen, counter-screen for KCNK3 inhibitor project, cell-based, non-induced KCNK3 line, FluxOR thallium, triplicate. shares compounds with KCNK3 block. non-induced KCNK3 parental cells; hits give low values. thallium flux ratio (lower = more inhibition) at 10 µM. 40% of 2,400 active;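 active means thallium flux ratio, averaged over three wells, more than 5 SD below the buffer control mean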;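 further: host cells are CHO cells without KCNK3 induction; ratio is peak minus trough fluorescence over baseline then normalized to buffer controls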
# Starred values were filed as active, the others as inactive; i = inactive; · = not tested or not shown. Hits are enriched below; roughly 3.7% of the tested compounds scored in any of these assays.
SMILES,KCNQ1 block,hERG rescue,KCNK3 block,Kir21 inh,KCNQ1 act,KCNK9 inh,KCNK9 inh conf,Kir21 sel,HEK293 Tl ctr,KCNK3 inh conf,KCNK3 noninduced
Cc1ccc(C)c(N(CC(=O)NC2CCCCC2)C(=O)CNC(=O)c2ccco2)c1,i,-7,i,-0.7,i,i,·,·,·,·,·
O=C(Nc1nc2c(s1)CCCC2)c1nn(Cc2ccccc2)c(=O)c2ccccc12,i,-7,-9*,0.5,i,-14*,72%*,i,i,101*,i
Cc1ccc(C)c(OCCCCn2cnc3ccccc3c2=O)c1,i,-9,i,-1.7,i,i,·,·,·,·,·
CCCCN(CCCC)c1nc(-c2ccncc2)nc2ccccc12,i,-32,-9.4*,-0.11,i,-9.1*,i,i,34%*,68*,i
CCC(=O)Nc1cccc(C(=O)/C=C/c2cc(Br)ccc2OC)c1,i,-10,-9.3*,-0.51,i,-10*,38%*,i,30%*,138*,i
COC(=O)c1ccc(CSc2nc3ccccc3c(=O)n2Cc2ccco2)o1,i,-11,-11*,1,i,-12*,i,i,38%*,118*,i
CCNC(=S)Nc1ccc(Oc2ccccc2)cc1,i,-8,i,-0.73,i,i,·,·,·,·,·
CCc1ccc(N=C2NC(=O)/C(=C/c3ccc(OCC(=O)O)c(OC)c3)S2)cc1,i,-3,i,-1.9,i,i,i,i,i,·,·
Cc1cccc(OCC(=O)NC(C)C(=O)N/N=C/c2c(OCc3ccccc3)ccc3ccccc23)c1 (stereo unspecified),i,-11,-9.4*,-0.21,i,-16*,66%*,i,48%*,105*,i
Clc1ccc(CN(CC2CCCO2)C(c2cccs2)c2nnnn2C2CCCC2)cc1 (stereo unspecified),6*,-13,-8.9*,-1.5,i,-17*,60%*,i,48%*,110*,0.15*
CC(=O)Nc1cccc(OCC(=O)Nc2cccc(S(=O)(=O)N3CCCC3)c2)c1,·,·,i,·,·,·,·,·,·,·,·
Cc1cc2cc(C)c(SCC(=O)NCc3ccco3)nc2cc1C,i,-5,i,-1.9,i,i,·,·,·,·,·
CC(C)C(=O)N1CCC(CN=CC2=C(O)CC(C)(C)CC2=O)CC1,i,-10,i,0.75,i,i,·,·,·,·,·
Clc1ccc(-n2cccc2CN2CCc3c([nH]c4ccccc34)C2c2ccccn2)nc1 (stereo unspecified),i,-25,-10*,-0.48,i,-8.5*,38%*,i,25%*,125*,0.14*
N#CCSc1nc2c(c(C3CC=CCC3)c1C#N)CCC2 (stereo unspecified),i,-14,i,0.61,i,-8.4*,34%*,i,42%*,107*,i
Cc1cccc([N+](=O)[O-])c1NC(=O)COC(=O)c1nc2nccc(C)n2n1,·,·,i,·,·,·,·,·,·,·,·
CCNC(=O)CNC(=O)c1nn(Cc2ccccc2)c(=O)c2ccccc12,i,2,-13*,-0.27,i,-10*,60%*,i,24%*,102*,i
Cc1ccc(NC(=O)c2cccc(S(=O)(=O)N(C)c3ccccc3)c2)cc1S(=O)(=O)N1CCOCC1,i,-7,i,0.81,i,i,·,·,·,·,·
Cc1cc(C)n(-c2nnc(C)n2/N=C/c2ccccc2F)n1,i,-6,i,-0.62,i,i,·,·,·,·,·
CSc1cccc(NC(=O)c2cccc3cccnc23)c1,i,-4,-9.7*,-1.3,i,-9.6*,28%*,i,32%*,88*,i
Clc1nssc1=Nc1ccc(Br)cc1,i,-10,i,-1.1,i,i,·,·,·,·,·
O=C(/C=C/Nc1ccccc1Oc1ccccc1)c1ccco1,i,-12,-13*,-2.1,i,-17*,47%*,i,37%*,122*,i
CCOC(=O)c1ccc(Oc2nc(SC)nc(N(C)C)n2)cc1,i,-3,-9.8*,1.2,i,-8.8*,48%*,i,42%*,103*,i
CC1CCN(S(=O)(=O)c2cc(C(=O)Nc3ccccn3)ccc2Br)CC1,i,-14,i,-0.22,i,i,·,·,·,·,·
C/C=C(/C)C(=O)OC1c2c(ccc3ccc(=O)oc23)OC(C)(C)C1OC(=O)/C(C)=C\C (stereo unspecified),i,-8,-9.1*,-0.84,i,-13*,59%*,i,35%*,126*,0.14*
COc1ccc(NC(=O)c2oc3ccccc3c2NC(=O)c2ccc3c(c2)OCO3)cc1,i,-20,-9*,-0.34,i,-11*,58%*,i,i,88*,i
